These results are taken from ChEMBL document CHEMBL1127022, “Transformation of monoamine oxidase-B primary amine substrates into time-dependent inhibitors. Tertiary amine homologues of primary amine substrates” (J Med Chem, 1993).

Series [1] deals with T1, Amine oxidase [flavin-containing] B (Bos taurus, UniProt P56560).
T1 sequence (P56560 whole entry): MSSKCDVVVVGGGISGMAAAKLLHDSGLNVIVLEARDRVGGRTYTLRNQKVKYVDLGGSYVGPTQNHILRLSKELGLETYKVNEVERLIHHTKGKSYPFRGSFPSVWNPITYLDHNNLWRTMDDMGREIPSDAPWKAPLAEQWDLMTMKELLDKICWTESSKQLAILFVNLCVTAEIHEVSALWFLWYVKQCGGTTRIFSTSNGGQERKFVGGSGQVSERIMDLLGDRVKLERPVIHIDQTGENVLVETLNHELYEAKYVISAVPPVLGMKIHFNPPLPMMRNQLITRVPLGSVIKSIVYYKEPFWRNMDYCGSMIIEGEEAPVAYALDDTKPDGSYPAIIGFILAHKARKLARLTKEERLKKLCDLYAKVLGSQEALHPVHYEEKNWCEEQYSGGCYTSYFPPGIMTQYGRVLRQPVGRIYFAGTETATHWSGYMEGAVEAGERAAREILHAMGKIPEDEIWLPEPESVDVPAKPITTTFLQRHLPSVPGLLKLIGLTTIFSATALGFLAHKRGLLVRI
In words: Inhibition of Monoamine oxidase-B from Bovine liver. The gist of the method:
(§1)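 Bovine liver MAO-B was added to inhibitor at various concentrations in 100 mM potassium phosphate, pH 7.40, with 2.0 mM β-mercaptoethanol or glutathione, at 25 °C. Aliquots taken over time were assayed with 0.5 mM cinnamylamine in 100 mM Tris, pH 9.0, and corrected against a no-inhibitor control. Ki and kinact came from Kitz–Wilson analysis.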

Series [2] addresses T1, Amine oxidase [flavin-containing] B. Kind of series: Inactivation kinetic constant Monoamine oxidase-B from Bovine liver. To be noted: cattle. The gist of the method:
as §1

For series [3] the target is unchanged. In words: Catalysis activity was calculated for Monoamine oxidase-B from Bovine liver. To be noted: cattle. The gist of the method: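 Purified bovine liver MAO-B, with the test amine as substrate. Km and kcat were obtained by following the rate of hydrogen peroxide formation.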

Structures are written as SMILES.

On to `CN(C)CCC(=O)c1ccccc1`, for which, in series [1], the affinity corresponds to a Ki of 0.35 mM. Besides, in series [2], the kinact was 0.0288 s⁻¹.

For `CN(C)CCCCc1ccccc1`, the Ki in series [1] worked out at 10 mM. Besides, the inactivation rate constant (kinact) in series [2] is 4.83e-05 s⁻¹.

`CN(C)CCCc1ccccc1`: the k cat in series [3] is 0.21 s⁻¹. This compound also returned an inhibition constant (Ki) in series [1] of 0.38 mM. Besides, in series [2], the inactivation rate constant (kinact) was 0.00717 s⁻¹.

`CCCCCN(C)C` registered a Ki in series [1] of 2.1 mM. Moreover, the inactivation rate constant (kinact) in series [2] was 0.000267 s⁻¹.

On to `CCCNCCc1ccccc1`, for which the Ki in series [1] was 4 mM. In series [2], the kinact is 0.0767 s⁻¹.

Take `CN(C)CCc1ccccc1`: the k cat in series [3] is 1.4 s⁻¹. In addition, the affinity in series [1] corresponds to a Ki of 7.1 mM. In series [2], the kinact is 0.128 s⁻¹.

As a reminder, the Ki is a measure of affinity in units of concentration, obtained from inhibition or displacement. Read a low Ki as higher affinity. Broadly, the kinact is the rate constant of inactivation at saturating inhibitor.
